Test results published in PMC3897123 (MedChemComm, 2013).

Legend:
cell viability = experiment: CytoTox-Glo cell viability assay; assay type: cell-based; conditions: only at the highest concentration tested
Nox2 [1] = target: T1, Nox2 (Homo sapiens, UniProt P04839); experiment: Cell-free Nox2 activity in lysed COS-Nox2 cells; assay type: biochemical; conditions: 6.3 μM compound; COS-Nox2 cell lysate, 130 μM LiDS, 180 μM NADPH
T1 sequence (P04839 2-570 limits assumed): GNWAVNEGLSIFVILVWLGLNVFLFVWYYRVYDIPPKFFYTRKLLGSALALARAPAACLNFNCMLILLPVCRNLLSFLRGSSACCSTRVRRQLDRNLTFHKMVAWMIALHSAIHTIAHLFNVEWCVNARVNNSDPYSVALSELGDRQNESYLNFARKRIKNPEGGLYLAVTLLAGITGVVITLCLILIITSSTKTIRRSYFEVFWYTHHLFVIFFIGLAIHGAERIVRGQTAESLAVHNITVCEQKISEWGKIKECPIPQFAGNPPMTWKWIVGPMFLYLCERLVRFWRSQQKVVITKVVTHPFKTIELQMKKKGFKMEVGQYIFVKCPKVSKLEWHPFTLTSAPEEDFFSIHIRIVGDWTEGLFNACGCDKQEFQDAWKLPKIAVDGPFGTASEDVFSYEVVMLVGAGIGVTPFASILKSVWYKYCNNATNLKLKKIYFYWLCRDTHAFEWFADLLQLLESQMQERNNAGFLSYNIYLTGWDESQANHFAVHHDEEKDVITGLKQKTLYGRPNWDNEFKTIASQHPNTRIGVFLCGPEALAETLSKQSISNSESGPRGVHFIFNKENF
T1 sequence (P13498 2-195 partner limits assumed): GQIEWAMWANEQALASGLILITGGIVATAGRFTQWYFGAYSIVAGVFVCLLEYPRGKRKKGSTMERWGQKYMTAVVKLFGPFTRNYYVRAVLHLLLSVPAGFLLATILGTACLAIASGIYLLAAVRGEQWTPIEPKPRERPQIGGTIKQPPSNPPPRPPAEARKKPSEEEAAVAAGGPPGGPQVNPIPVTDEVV
Summary of the method: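 Cell-free system: COS-Nox2 cell lysate is preincubated with test compound for 15 min at 25 °C. Subunits are assembled with 130 μM LiDS, and the reaction is started with 180 μM NADPH. O2•− is measured as the initial linear rate of SOD-inhibitable cytochrome C reduction, in nmol O2•− per min per 10^7 cell equivalents.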

Nox4 = target: T2, Nox4 (Homo sapiens, UniProt Q9NPH5); experiment: Amplex Red assay of constitutive Nox4 activity; assay type: cell-based; conditions: for Nox4 activity (in words): Amplex Red, COS-Nox4 cells
T2 sequence (Q9NPH5 1-578): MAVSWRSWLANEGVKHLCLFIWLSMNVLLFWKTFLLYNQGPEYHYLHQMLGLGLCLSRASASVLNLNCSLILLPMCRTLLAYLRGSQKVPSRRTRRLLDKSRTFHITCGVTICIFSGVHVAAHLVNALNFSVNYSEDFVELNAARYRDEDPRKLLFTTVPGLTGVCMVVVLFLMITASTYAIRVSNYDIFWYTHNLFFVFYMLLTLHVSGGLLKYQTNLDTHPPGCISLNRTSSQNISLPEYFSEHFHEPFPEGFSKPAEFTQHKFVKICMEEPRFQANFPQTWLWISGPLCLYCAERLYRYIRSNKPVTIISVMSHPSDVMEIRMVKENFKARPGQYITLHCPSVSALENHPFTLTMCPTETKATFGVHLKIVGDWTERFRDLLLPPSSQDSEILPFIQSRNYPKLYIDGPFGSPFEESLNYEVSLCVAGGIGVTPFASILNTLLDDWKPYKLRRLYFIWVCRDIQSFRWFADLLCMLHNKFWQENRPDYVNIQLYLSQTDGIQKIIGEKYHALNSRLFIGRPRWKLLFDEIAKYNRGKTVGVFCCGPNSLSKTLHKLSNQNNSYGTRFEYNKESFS
T2 sequence (P13498 2-195 partner limits assumed): T1 sequence (P13498 2-195 partner limits assumed)
Summary of the method: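 Transiently transfected COS-Nox4 cells, unstimulated (constitutive activity), pretreated with various test compound concentrations for 15 min. The initial rate of H2O2 production is read by Amplex Red fluorescence. Results are given as % of vehicle control, mean ± SEM of 3–7 independent experiments; IC50 comes from the concentration–response curve.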

Nox2 [2] = target: T1, Nox2; experiment: L-012 chemiluminescence assay of O2•− generation in whole COS-Nox2 cells; assay type: cell-based
Summary of the method: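 Stable Nox2-transfected COS cells, stimulated with 5 μM PMA; O2•− is detected by L-012 chemiluminescence. The primary screen of library compounds ran at 100, 50, 25 and 12.5 μM. Follow-up concentration–response data are expressed as % of vehicle control (mean ± SEM of 3–7 independent experiments), and IC50 is extrapolated from the curve slope.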

Nox1 = target: T3, Nox1 (Homo sapiens, UniProt Q9Y5S8); assay type: cell-based; conditions: for Nox1 activity (in words): summary of Table 1
T3 sequence (Q9Y5S8 1-564): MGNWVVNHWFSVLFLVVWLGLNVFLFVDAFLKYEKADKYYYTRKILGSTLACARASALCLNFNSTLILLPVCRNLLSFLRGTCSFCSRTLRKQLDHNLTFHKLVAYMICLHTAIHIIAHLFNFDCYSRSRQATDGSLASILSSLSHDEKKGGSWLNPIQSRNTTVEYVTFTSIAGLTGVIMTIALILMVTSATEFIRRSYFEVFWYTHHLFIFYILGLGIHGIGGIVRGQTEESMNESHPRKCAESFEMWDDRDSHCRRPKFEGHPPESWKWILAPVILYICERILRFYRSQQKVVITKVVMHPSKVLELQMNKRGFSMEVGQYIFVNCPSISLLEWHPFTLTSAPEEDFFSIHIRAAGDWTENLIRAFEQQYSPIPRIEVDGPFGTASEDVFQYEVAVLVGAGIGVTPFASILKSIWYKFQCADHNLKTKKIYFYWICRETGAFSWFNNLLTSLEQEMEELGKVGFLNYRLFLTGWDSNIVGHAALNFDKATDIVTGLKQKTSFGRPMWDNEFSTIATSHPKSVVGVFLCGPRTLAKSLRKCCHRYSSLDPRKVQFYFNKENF
T3 sequence (P13498 2-195 partner limits assumed): T1 sequence (P13498 2-195 partner limits assumed)

Nox5 = target: T4, Nox5 (Homo sapiens, UniProt Q96PH1); experiment: L-012 assay of Nox5 activity in HEK-Nox5 cells; assay type: cell-based; conditions: summary of Table 1
T4 sequence (Q96PH1 1-765): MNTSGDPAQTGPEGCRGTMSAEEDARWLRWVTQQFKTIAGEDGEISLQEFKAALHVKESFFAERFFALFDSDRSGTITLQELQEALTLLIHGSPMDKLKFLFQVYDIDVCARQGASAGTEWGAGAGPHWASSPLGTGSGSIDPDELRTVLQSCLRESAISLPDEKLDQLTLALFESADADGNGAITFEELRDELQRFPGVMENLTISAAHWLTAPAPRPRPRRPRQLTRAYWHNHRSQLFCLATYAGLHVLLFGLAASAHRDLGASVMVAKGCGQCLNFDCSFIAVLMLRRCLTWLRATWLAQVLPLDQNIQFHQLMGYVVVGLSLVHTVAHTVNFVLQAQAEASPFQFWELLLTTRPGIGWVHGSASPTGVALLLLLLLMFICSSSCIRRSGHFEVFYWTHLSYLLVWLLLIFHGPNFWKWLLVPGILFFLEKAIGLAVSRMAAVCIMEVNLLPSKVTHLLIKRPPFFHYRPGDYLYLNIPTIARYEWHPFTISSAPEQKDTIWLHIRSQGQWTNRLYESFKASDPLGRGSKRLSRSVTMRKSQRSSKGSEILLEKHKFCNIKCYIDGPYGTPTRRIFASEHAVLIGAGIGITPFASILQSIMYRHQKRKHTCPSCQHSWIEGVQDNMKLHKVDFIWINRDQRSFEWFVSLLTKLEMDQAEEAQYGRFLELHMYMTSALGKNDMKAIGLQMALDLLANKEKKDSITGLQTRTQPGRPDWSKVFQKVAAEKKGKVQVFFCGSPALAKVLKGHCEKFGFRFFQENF

Nox2 [3] = target: T1, Nox2; experiment: Amplex Red assay of ROS generation in whole COS-Nox2 cells; assay type: cell-based
Summary of the method: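 Whole COS-Nox2 cells stimulated with 5 μM PMA, with SOD added to convert O2•− to H2O2. H2O2 is read by Amplex Red fluorescence across a concentration range of test compound. Activity is expressed as % of vehicle control, as mean ± SEM of 3–7 independent experiments; IC50 is derived from the concentration–response curve.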

Q: Which results are given for `C=C(C)C[C@@H]1N[C@H]2CC(C)(C)[C@@H]1c1c(Br)cccc12` [Compound 7]?
A: Effect on cell viability (cell viability): effect on cell viability; LiDS-stimulated O2•− generation (Nox2 [1]): almost non-stimulated levels

Q: What does the source list for `C=C(C)C[C@@H]1N[C@H]2CC(C)(C)[C@@H]1c1ccccc12` [Compound 8]?
A: IC50 (Nox4): > 100 µM; Activity in primary screen (Nox2 [2]; UPCMLD library screen at 100, 50, 25, and 12.5 μM, L-012, COS-Nox2 cells): inactive

Q: `C=C(C)C[C@H]1[C@H]2c3c(Br)cccc3[C@H](CC2(C)C)N1Cc1ccnc2ccccc12` [Compound 11b] was tested. Which IC50 (Nox4) did it give?
A: > 100 µM

Q: For `C=C(C)C[C@H]1[C@H]2c3c(Br)cccc3[C@H](CC2(C)C)N1Cc1c[nH]c2ccccc12` [Compound 11c], which IC50 (Nox4) is on record?
A: > 100 µM

Q: How did the “Nox1 activity (in words)” value (Nox1) turn out when `C=C(C)C[C@H]1[C@H]2c3c(Br)cccc3[C@H](CC2(C)C)N1CCCCC` [Compound 11g] was run?
A: virtually no effect

Q: What about the “Nox5 activity (in words)” value (Nox5) of the same compound?
A: virtually no effect

Q: What about the “Nox4 activity (in words)” value (Nox4) of the same compound?
A: virtually no effect

Q: How did the “Nox1 activity (in words)” value (Nox1) turn out when `C=C(C)C[C@H]1[C@H]2c3c(Br)cccc3[C@H](CC2(C)C)N1Cc1cccs1` [Compound 11h] was run?
A: virtually no effect

Q: What about the “Nox5 activity (in words)” value (Nox5) of the same compound?
A: virtually no effect

Q: What about the IC50 (Nox4) of the same compound?
A: > 100 µM

Q: And the “Nox4 activity (in words)” value (Nox4)?
A: virtually no effect

Q: How did the IC50 (Nox4) turn out when `C=C(C)C[C@H]1[C@H]2c3c(-c4ccc(Cl)c(Cl)c4)cccc3[C@H](CC2(C)C)N1Cc1ccc2c(c1)OCO2` [Compound 12b] was run?
A: > 100 µM

Q: Which results are given for `C=C(C)C[C@@H]1N[C@H]2CC(C)(C)[C@@H]1c1c(-c3cccnc3)cccc12` [Compound 12d]?
A: IC50 (Nox2 [3]): > 100 µM; IC50 (Nox2 [2]): > 100 µM

Q: What does the source list for `CC(C)C[C@@H]1N[C@H]2CC(C)(C)[C@@H]1c1c(Br)cccc12` [Compound 13]?
A: Effect on cell viability (cell viability): effect on cell viability; Nox1 activity (in words) (Nox1): retained inhibitory activity; Nox5 activity (in words) (Nox5): retained inhibitory activity; Nox2 inhibitory activity (in words) (Nox2 [2]; text summary of Table 1 (Amplex Red and L-012 assays)): retained inhibitory activity

Q: Which IC50 (Nox1) does the source give for `C=C(C)C[C@H]1[C@H]2c3c(Br)cccc3[C@H](CC2(C)C)N1S(C)(=O)=O` [Compound 14a] here?
A: > 100 µM

Q: With `C=C(C)C[C@H]1[C@H]2c3c(Br)cccc3[C@H](CC2(C)C)N1S(=O)(=O)c1ccc(F)cc1` [Compound 14b] as the compound, how does the IC50 (Nox4) read?
A: > 100 µM
